The results in this text go back to ChEMBL document CHEMBL1147237, “Two new epimeric pairs of acetogenins bearing a carbonyl group from Annona cherimolia seeds” (J Nat Prod, 2003).

One series relates to MCF7. Put plainly: Cytotoxicity against human MCF7 cells after 7 days by MTT assay. In kind it is functional. As to conditions: MCF7, 168 h, read-out: LD50 (the source's name). The procedure, abridged:
(§1)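 Seven-day in vitro MTT cytotoxicity assay run by a cancer-center cell culture laboratory under standard protocols, using A-549 (human lung carcinoma), MCF-7 (human breast carcinoma), HT-29 (human colon adenocarcinoma), A-498 (human kidney carcinoma) and PC-3 (human prostate) cells. Isolated compounds were tested.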

A short description of series [1]: (§2) Toxicity in brine shrimp larvae. It is filed as organism-based. The following applies: artemia, in vivo.
The test system of a further series is A498. Put plainly: Cytotoxicity against human A498 cells after 7 days by MTT assay. It is filed as functional. The following applies: A498, 168 h, read-out: LD50 (the source's name). The procedure, abridged: as §1
A further series relates to HT-29. As to the kind of experiment: Cytotoxicity against human HT-29 cells after 7 days by MTT assay. The following applies: HT-29, 168 h, read-out: LD50 (the source's name). It is filed as functional. The procedure, abridged: as §1
For orientation: Tetrazolium assays rely on reduction of a dye to a coloured formazan, in cell work by metabolically active cells.

A further series deals with MIA PaCa-2. Put plainly: Cytotoxicity against human MIAPaCa2 cells after 7 days by MTT assay. It is filed as functional. As to conditions: MIA PaCa-2, 168 h, read-out: LD50 (the source's name).
Another series concerns PC-3. As to the kind of experiment: Cytotoxicity against human PC3 cells after 7 days by MTT assay. In kind it is functional. As to conditions: PC-3, 168 h, read-out: LD50 (the source's name). In a few lines:
as §1

The subject of the next series is A549. As to the kind of experiment: Cytotoxicity against human A549 cells after 7 days by MTT assay. In kind it is functional. The following applies: A549, 168 h, read-out: LD50 (the source's name). The procedure, abridged: as §1
The test system of the next series is Artemia. The description is as §2. In kind it is organism-based. As to conditions: in vivo.

≈ marks a conversion by molar mass, not a printed value.

In the case of `CCCCCCCCCCCC[C@@H](O)[C@H]1CC[C@H]([C@H](O)CCCC(=O)CCCCCCCCC2=CC(C)(O)OC2=O)O1` (mixture of isomers), the CC50 with MCF7 was 0.303 µg/mL; in the series with A498 it was 0.93 µg/mL; with HT-29 it was 0.193 µg/mL; in the series on MIA PaCa-2, 0.00312 µg/mL; in the series on PC-3 it was 0.198 µg/mL; with A549 it was 1.26 µg/mL. Also, the LC50 in series [1] came out at 0.375 µg/mL.
Take `CCCCCCCCCCCC[C@@H](O)[C@H]1CC[C@H]([C@H](O)CCCC(=O)CCCCCC[C@@H](O)CC2=CC(C)(O)OC2=O)O1` (mixture of isomers) [ANNOMOLON B/34-EPI-ANNOMOLON B]: the CC50 is 0.047 µg/mL with MCF7; 0.377 µg/mL in the series on A498; 0.0719 µg/mL in the series with HT-29; 0.00748 µg/mL in the series on MIA PaCa-2; 0.0553 µg/mL in the series with PC-3; 1.37 µg/mL in the series on A549. This compound also registered an LC50 with Artemia of 7 ×10⁻² ug/ml.
For the compound `COc1cccc2c1C(=O)c1c(O)c3c(c(O)c1C2=O)C[C@@](O)(C(=O)CO)C[C@@H]3O[C@H]1C[C@H](N)[C@H](O)[C@H](C)O1` [DOXORUBICIN], the CC50 in the series with MCF7 was 0.0182 µg/mL (≈ 0.0335 µM); in the series on A498 it was 0.00226 µg/mL (≈ 0.00416 µM); in the series on HT-29 it was 0.0128 µg/mL (≈ 0.0235 µM); in the series on MIA PaCa-2 it was 0.00262 µg/mL (≈ 0.00482 µM); in the series on PC-3, 0.0502 µg/mL (≈ 0.0924 µM); in the series on A549, 0.00113 µg/mL (≈ 0.00208 µM).
